Results collected from several papers.
Lines come from different studies, so protocols differ. Converted amounts (≈) assume the structure as drawn.
Organism: Mycobacterium tuberculosis
Observed: microbial growth

| Structure (SMILES) | method | strain | time | quantity | result |
| --- | --- | --- | --- | --- | --- |
| C[C@H](N)C(=O)OCc1cc2[nH]c(=S)n(Cc3cncnc3)c(=O)c2cc1Cl |  | H37RV |  | MIC90 | 4.22 µM |
| CC(CNc1cc(-c2ccccn2)nc2nncn12)c1ccccc1 (centres unmarked) |  | H37RV |  | MIC | 35 µM |
| Nc1c(C(=O)N2CCOCC2)sc2nc(-c3ccccc3)ccc12 |  | H37RV |  | IC50 | 46 µM |
| CC(c1cccnc1)n1c(=S)[nH]c2cc(CO)c(Cl)cc2c1=O (centres unmarked) |  | H37RV |  | MIC90 | > 100 µM |
| CCCCCCC#Cc1cncc(-c2nnc(SCc3ccc([N+](=O)[O-])o3)n2CCCN)c1 | resazurin | ERDMAN |  | IC50 | 12 µM |
| Cc1cccc(NC(=O)c2sc3nc(-c4cccs4)cc(C(F)(F)F)c3c2N)c1C |  | H37RV |  | IC50 | > 100 µM |
| COc1ccc(CCNc2cc(-c3ccccn3)nc3cc(C4CC4)nn23)cc1 |  | H37RV |  | MIC | 42 µM |
| CCCCCCC#Cc1cncc(-c2nnc(SCc3cc([N+](=O)[O-])cc([N+](=O)[O-])c3)n2CCCN)c1 | resazurin | ERDMAN |  | IC50 | 3.2 µM |
| CCc1cc(=O)c2c(OCC(O)CN3CCCCC3)c3ccoc3c(OC)c2o1 (centres unmarked) | resazurin |  | 21 days | MIC | 32 µg/mL |
| Cc1ccc(-c2cc(NCCc3ccc(F)cc3)n3cnnc3n2)o1 |  | H37RV |  | MIC | 19 µM |
| CCCCCCC#Cc1cncc(-c2nnc(SCc3ccc(Cl)cc3)n2CCCN)c1 | resazurin | ERDMAN |  | IC50 | 29 µM |
| COc1ccc(-c2cc(C(F)(F)F)c3c(N)c(C(=O)NC45CC6CC(CC(O)(C6)C4)C5)sc3n2)cc1 |  | H37RV |  | IC50 | > 100 µM |
| CCCCCCC#Cc1cncc(-c2nnc(SCc3cc([N+](=O)[O-])cc([N+](=O)[O-])c3)n2CCOC2OC(CN)C(O)C2O)c1 (centres unmarked) | resazurin | ERDMAN |  | IC50 | 18 µM |
| CCC(NC(=O)c1sc2nc(-c3ccc(OC)cc3)cc(C(F)(F)F)c2c1N)c1ccccc1 (centres unmarked) |  | H37RV |  | IC50 | 0.55 µM |
| CC(=O)c1cc(-c2ccoc2)ccc1OCCc1cccc(F)c1 |  |  |  | IC50 | 0.26 µM |
| FC(F)(F)c1ccc(CCNc2cc(-c3ccccn3)nc3nncn23)cc1 |  | H37RV |  | IC90 | 0.53 µM |
| O=C(OCc1cc2[nH]c(=S)n(Cc3cncnc3)c(=O)c2cc1Cl)Oc1ccccc1 |  | H37RV |  | MIC90 | 1.94 µM |
| CC(C)(O)c1ccc(OCCc2cccc(F)c2)c(C(N)=O)c1 |  |  |  | IC50 | 2.7 µM |
| NCC[C@H](O)C(=O)N[C@@H]1C[C@H](N)[C@@H](O[C@H]2O[C@H](CN)[C@@H](O)[C@H](O)[C@H]2O)[C@H](O)[C@H]1O[C@H]1O[C@H](CO)[C@@H](O)[C@H](N)[C@H]1O |  | H37RV |  | MIC50 | 1.2 µg/mL (≈ 2.05 µM) |

| Structure (SMILES) | method | strain | time | quantity | result |
| --- | --- | --- | --- | --- | --- |
| c1ccc(-c2cc(NCCC34CC5CC(CC(C5)C3)C4)n3cnnc3n2)nc1 |  | H37RV |  | MIC | 11 µM |
| COc1ccc(-c2cc(C(F)(F)F)c3c(N)c(C(=O)N4CCCC4(C)C)sc3n2)cc1 |  | H37RV |  | IC50 | > 100 µM |
| CCCCCCC#Cc1cncc(-c2nnc(SCc3ccc(Cl)cc3)n2CCO)c1 | resazurin | ERDMAN |  | IC50 | 49 µM |
| O=[N+]([O-])c1cn2c(n1)OC[C@@H](OCc1ccc(OC(F)(F)F)cc1)C2 |  | H37RV |  | MIC | 0.125 µg/mL |
| NNC(=O)c1ccncc1 |  |  |  | MIC50 | 0.1 µg/mL (≈ 0.729 µM) |
| O=c1c2cc(Cl)c(CO)cc2[nH]c(=S)n1Cc1cccnc1 |  | H37RV |  | MIC90 | 3.6 µM |
| Nc1c(C(=O)NCc2ccc(F)cc2)sc2nc(-c3ccccc3)ccc12 |  | H37RV |  | IC50 | > 100 µM |
| COc1ccc(CCNc2cc(-c3ccccn3)nc3nncn23)cc1 |  | H37RV |  | MIC | 0.39 µM |
| COc1ccc(-c2cc(C(F)(F)F)c3c(N)c(C(=O)Nc4cc(C)ccc4C)sc3n2)cc1 |  | H37RV |  | IC50 | > 100 µM |
| Clc1ccc(CCNc2cc(C3CCCO3)nc3nncn23)cc1 (centres unmarked) |  | H37RV |  | MIC | 73 µM |
| CC[C@@H](CO)NCCN[C@@H](CC)CO | resazurin |  | 21 days | MIC | 0.5 µg/mL |
| COC(=O)OCc1cc2[nH]c(=S)n(Cc3cncnc3)c(=O)c2cc1Cl |  | H37RV |  | MIC90 | 1.84 µM |
| CO[C@H]1/C=C/O[C@@]2(C)Oc3c(C)c(O)c4c(O)c(c(/C=N/N5CCN(C)CC5)c(O)c4c3C2=O)NC(=O)/C(C)=C\C=C\[C@H](C)[C@H](O)[C@@H](C)[C@@H](O)[C@@H](C)[C@H](OC(C)=O)[C@@H]1C |  | H37RV |  | MIC90 | 0.12 µg/mL |
| N#Cc1cncc(Cn2c(=S)[nH]c3cc(CO)c(Cl)cc3c2=O)c1 |  | H37RV |  | MIC90 | 2.7 µM |
| CCc1cc(=O)c2c(OCC(O)CN3CCOCC3)c3ccoc3c(OC)c2o1 (centres unmarked) | resazurin | H37RV | 21 days | MIC | 256 µg/mL |
| O=c1c2cc(Cl)ccc2[nH]c(=S)n1Cc1ccc(-n2cccn2)nc1 |  | H37RV |  | MIC90 | > 100 µM |
| Cc1ccc(CCNc2cc(-c3nccs3)nc3nncn23)cc1 |  | H37RV |  | MIC | 32 µM |
| NC(=O)c1cncc(Cn2c(=S)[nH]c3ccc(Cl)cc3c2=O)c1 |  | H37RV |  | MIC90 | 63 µM |
| COc1ccc(-c2cc(C(F)(F)F)c3c(N)c(C(=O)NCCc4ccccc4)sc3n2)cc1 |  | H37RV |  | IC50 | > 100 µM |
